Activity calls are given as the source filed them. The calls are words filed in the database; no cut-off is given here.
Tests used:
[1] = Clearance in human liver microsomes at 0.5 uM incubated up to 30 mins in presence of NADPH by LC-MS/MS method; format: ADME, microsome; details: read-out: CLH
[2] = target: T1, Sodium- and chloride-dependent glycine transporter 1 (Homo sapiens, UniProt P48067); test: Displacement of [3H]N-Methyl-SSR504734 from human GlyT1c expressed in cell membranes incubated for 1 hr by liquid scintillation spectrometry
T1 sequence (P48067 whole entry): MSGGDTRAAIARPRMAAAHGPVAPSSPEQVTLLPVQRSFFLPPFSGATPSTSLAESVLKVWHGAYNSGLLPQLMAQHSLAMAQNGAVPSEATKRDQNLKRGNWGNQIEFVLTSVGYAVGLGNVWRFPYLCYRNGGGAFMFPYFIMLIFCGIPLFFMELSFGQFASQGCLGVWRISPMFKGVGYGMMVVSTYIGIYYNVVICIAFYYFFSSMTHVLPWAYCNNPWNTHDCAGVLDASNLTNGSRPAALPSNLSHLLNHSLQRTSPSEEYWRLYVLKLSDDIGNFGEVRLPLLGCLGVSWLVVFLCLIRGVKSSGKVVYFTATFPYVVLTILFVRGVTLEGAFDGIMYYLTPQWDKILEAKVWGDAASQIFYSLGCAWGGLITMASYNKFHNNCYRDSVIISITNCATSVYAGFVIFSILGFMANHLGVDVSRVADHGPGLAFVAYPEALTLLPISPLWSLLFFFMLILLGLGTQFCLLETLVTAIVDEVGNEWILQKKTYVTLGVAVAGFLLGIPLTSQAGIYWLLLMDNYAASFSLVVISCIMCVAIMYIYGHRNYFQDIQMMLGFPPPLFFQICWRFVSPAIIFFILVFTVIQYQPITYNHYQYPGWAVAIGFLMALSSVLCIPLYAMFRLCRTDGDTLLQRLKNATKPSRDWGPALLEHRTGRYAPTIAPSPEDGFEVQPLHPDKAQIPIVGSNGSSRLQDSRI

[3] = Drug level in Sprague-Dawley rat brain at 0.2 mg/kg, ip measured after 8 to 24 hrs by LC-MS/MS method; format: ADME, organism-based; details: in vivo, read-out: Drug uptake
[4] = Efflux ratio in MDCK2-MDR1 cells at 1 uM incubated fro 1 hr by LC-MS/MS method; format: ADME, cell-based, Canis lupus familiaris; details: dog, MDCK-MDR1
[5] = target: Voltage-gated inwardly rectifying potassium channel KCNH2 (Homo sapiens, UniProt Q12809); test: Inhibition of human ERG
Sequence of Voltage-gated inwardly rectifying potassium channel KCNH2 (Q12809 whole entry): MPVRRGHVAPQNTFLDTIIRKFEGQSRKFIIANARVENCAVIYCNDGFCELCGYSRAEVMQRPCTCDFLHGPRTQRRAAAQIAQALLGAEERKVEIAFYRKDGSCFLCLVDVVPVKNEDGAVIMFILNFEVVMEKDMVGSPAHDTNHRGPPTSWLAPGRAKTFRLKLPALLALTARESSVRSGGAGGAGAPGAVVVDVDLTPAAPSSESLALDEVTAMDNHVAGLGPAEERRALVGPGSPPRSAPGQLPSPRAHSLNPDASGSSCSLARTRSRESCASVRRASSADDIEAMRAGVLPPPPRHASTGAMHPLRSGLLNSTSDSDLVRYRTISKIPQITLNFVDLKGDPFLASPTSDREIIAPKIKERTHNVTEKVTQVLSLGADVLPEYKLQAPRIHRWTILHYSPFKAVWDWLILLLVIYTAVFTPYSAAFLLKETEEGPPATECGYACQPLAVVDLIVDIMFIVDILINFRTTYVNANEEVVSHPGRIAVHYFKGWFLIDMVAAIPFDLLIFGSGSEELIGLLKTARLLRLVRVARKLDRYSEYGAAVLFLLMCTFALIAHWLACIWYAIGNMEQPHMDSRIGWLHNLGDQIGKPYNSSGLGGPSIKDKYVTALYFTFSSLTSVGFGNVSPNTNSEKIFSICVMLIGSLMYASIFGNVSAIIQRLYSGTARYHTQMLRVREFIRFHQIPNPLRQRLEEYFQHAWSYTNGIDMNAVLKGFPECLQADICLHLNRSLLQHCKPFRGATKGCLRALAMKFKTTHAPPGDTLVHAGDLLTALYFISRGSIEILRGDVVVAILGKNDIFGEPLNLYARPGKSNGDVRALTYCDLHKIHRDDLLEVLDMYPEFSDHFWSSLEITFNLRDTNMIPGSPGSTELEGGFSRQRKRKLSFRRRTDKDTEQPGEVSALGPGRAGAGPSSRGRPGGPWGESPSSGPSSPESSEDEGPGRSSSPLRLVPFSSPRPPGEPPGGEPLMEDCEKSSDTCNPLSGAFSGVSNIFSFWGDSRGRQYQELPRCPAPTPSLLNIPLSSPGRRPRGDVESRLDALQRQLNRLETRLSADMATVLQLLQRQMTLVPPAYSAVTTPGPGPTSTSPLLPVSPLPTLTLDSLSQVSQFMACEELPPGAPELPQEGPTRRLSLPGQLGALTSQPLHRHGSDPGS

Mus musculus [6] = test: In-vivo binding affinity to GlyT1 in mouse assessed as target occupancy in forebrains dosed intraperitoneally using [3H]N-methyl-SSR504734 as radioligand after 1 hr by liquid scintillation counting method; format: functional; details: ip
Method in brief: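 Mice dosed i.p. at several doses; forebrain homogenates then tested ex vivo for binding of a GlyT1 radioligand to give target occupancy, with ED50 for 50% occupancy estimated across the dose range.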

[7] = fCmax in Sprague-Dawley rat brain at 2 mg/kg, ip measured after 8 to 24 hrs by LC-MS/MS method; format: ADME, organism-based; details: in vivo
[8] = Clearance in rat liver microsomes at 0.5 uM incubated up to 30 mins in presence of NADPH by LC-MS/MS method; format: ADME, microsome; details: read-out: CLH
[9] = Oral bioavailability in Sprague-Dawley rat at measured after 8 to 24 hrs by LC-MS/MS method; format: ADME, organism-based; details: in vivo
Cytochrome P450 3A4 = Cytochrome P450 3A4 (Homo sapiens, UniProt P08684); test: Inhibition of CYP3A4 in human liver microsomes in presence of NADPH regeneration mixture using luciferin IPA-OH substrate by P450-Glo assay; format: ADME
Sequence of Cytochrome P450 3A4 (P08684 whole entry): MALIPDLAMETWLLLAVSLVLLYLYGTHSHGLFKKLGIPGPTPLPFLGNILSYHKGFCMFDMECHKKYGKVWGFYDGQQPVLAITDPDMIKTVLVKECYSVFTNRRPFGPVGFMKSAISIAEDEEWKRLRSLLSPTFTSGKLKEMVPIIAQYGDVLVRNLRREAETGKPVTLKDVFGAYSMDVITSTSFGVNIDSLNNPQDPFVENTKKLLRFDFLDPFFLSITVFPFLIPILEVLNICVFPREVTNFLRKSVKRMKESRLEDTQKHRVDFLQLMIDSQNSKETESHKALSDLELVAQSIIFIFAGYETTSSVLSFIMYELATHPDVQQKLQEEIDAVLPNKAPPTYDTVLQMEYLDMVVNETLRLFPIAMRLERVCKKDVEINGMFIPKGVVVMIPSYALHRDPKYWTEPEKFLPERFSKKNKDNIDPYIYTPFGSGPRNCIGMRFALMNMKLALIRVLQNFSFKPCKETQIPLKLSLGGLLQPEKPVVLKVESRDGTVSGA

[10] = target: T2, Sodium- and chloride-dependent glycine transporter 1 (Homo sapiens) (UniProt P48067); test: Competitive inhibition of GlyT1c (unknown origin) expressed in Xenopus laevis oocytes clamped at -60 mV assessed as reduction in glycine-induced membrane currents at 300 nM pre-treated with glycine for 1 min followed by compound dosing for 3 mins by two-electrode voltage clamp assay; format: cell-based
T2 sequence (whole entry): T1 sequence (P48067 whole entry)
Method in brief: (§1)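 Oocytes expressing GlyT1c were stimulated with 10 µM or 3000 µM glycine to evoke transporter current. Compound at 300 nM was added to the glycine solution, and % inhibition of the current was calculated. Mode of inhibition was judged by comparing inhibition at the two glycine levels. Data are mean ± SD, N>4 oocytes.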

[11] = Permeability in MDCK2-MDR1 cells at 1 uM incubated fro 1 hr by LC-MS/MS method; format: ADME, cell-based, Canis lupus familiaris; details: dog, MDCK-MDR1; read-out: permeability
[12] = Solubility in water; format: physicochemical
[13] = Oral bioavailability in dog; format: ADME, organism-based, Canis lupus familiaris; details: in vivo
[14] = Ratio of free drug level in brain to plasma of Sprague-Dawley rat at 2 mg/kg, ip measured after 8 to 24 hrs by LC-MS/MS method; format: ADME, organism-based
Mus musculus [15] = test: Reversal of L687,414-induced hyperlocomotion in mouse at 0.3 to 3 mg/kg, ip dosed 120 mins before test followed by L687,414 dosing for 15 mins before test and measured after 60 mins by Wilcoxon-Mann-Whitney test; format: functional
Method in brief: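 Non-habituated mice received test agent (0.3, 1.0, 3.0 mg/kg) or vehicle i.p. 120 min before test, then 50 mg/kg L-687,414 or vehicle i.p. 15 min before test; locomotor activity recorded for 60 min; n=8 mice per group, mean ± SEM; Mann-Whitney and Dunn's multiple comparisons tests.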

[16] = target: T2, Sodium- and chloride-dependent glycine transporter 1 (Homo sapiens); test: Inhibition of GlyT1c (unknown origin) expressed in Xenopus laevis oocytes clamped at -60 mV assessed as reduction in 3000 uM glycine-induced membrane currents at 300 nM pre-treated with glycine for 1 min followed by compound dosing for 3 mins by two-electrode voltage clamp assay; format: cell-based; method in brief: as §1
[17] = target: T2, Sodium- and chloride-dependent glycine transporter 1 (Homo sapiens); test: Inhibition of GlyT1c (unknown origin) expressed in Xenopus laevis oocytes clamped at -60 mV assessed as reduction in 10 uM glycine-induced membrane currents at 300 nM pre-treated with glycine for 1 min followed by compound dosing for 3 mins by two-electrode voltage clamp assay; format: cell-based; method in brief: as §1
[18] = target: T2, Sodium- and chloride-dependent glycine transporter 1 (Homo sapiens); test: Non-competitive inhibition of GlyT1c (unknown origin) expressed in Xenopus laevis oocytes clamped at -60 mV assessed as reduction in glycine-induced membrane currents at 300 nM pre-treated with glycine for 1 min followed by compound dosing for 3 mins by two-electrode voltage clamp assay; format: cell-based; method in brief: as §1

| SMILES | microsomal CLint at 0.5 µM [1] [µL/min/mg] | Ki [2] [nM] | efflux ratio at 1 h, 1 µM [4] | IC50 [5] [nM] | ED50 (Mus musculus [6]) [mg/kg] | fCmax [7] [nM] | microsomal CLint at 0.5 µM [8] [µL/min/mg] | bioavailability [9] [%] | also measured |
| --- | --- | --- | --- | --- | --- | --- | --- | --- | --- |
| O=S(=O)(CC1CC1)NC1CN(c2ccc3c(c2)[C@@H](Cc2ccccc2)[C@@H](N2CCC2)CC3)C1 | < 23 | 0.9 | 1.7 | 4400 | 0.2 | 18.7 | 85 |  | concentration [3]: 0.9 nM |
| Oc1ccc2c(c1)C(C1(c3ccc(Cl)cc3)CCC1)NCC2 (configuration not stated) | 130 | 124 |  |  |  |  | 343 | < 1 | IC50 (Cytochrome P450 3A4): > 10000 nM; inhibition [10]: Active |
| Cn1cnc(S(=O)(=O)NCCOc2ccc3c(c2)[C@@H](Cc2ccccc2)[C@@H](N2CCCC2)CC3)c1 |  | 1.2 | 7.2 |  | 1.6 | 2 |  | 29 | Papp at 1 h, 1 µM [11]: 17 ×10⁻⁶ cm/s; solubility [12]: > 1000 µg/mL; bioavailability [13]: 49% |
| Cn1cnc(S(=O)(=O)NCc2ccc3c(c2)[C@@H](Cc2ccccc2)[C@@H](N2CCC2)CC3)c1 (relative stereo) |  | 3 |  |  | 1.8 |  |  | 51 | bioavailability [13]: 75% |
| CCCS(=O)(=O)NCCOc1ccc2c(c1)C(C1(c3ccc(Cl)cc3)CCC1)NCC2 (configuration not stated) | 620 | 3 |  |  |  |  | 450 | 7 | Kp uu [14]: 0.54; IC50 (Cytochrome P450 3A4): 620 nM; inhibition [10]: Active |
| CN[C@H]1CCc2ccc(OCCNS(=O)(=O)CC3CC3)cc2[C@H]1Cc1ccccc1 |  | 1.2 |  |  | 1.4 | 2.3 |  | 22 |  |
| CCCS(=O)(=O)NCCOc1ccc2c(c1)[C@@H](Cc1ccc(Cl)c(Cl)c1)[C@@H](N)CC2 (relative stereo) | 95 | 35 |  |  |  |  | 17 | 31 | Kp uu [14]: 0.05; IC50 (Cytochrome P450 3A4): > 10000 nM; inhibition [10]: Active |
| CCCS(=O)(=O)N[C@@H]1CCN(c2ccc3c(c2)[C@@H](Cc2ccccc2)[C@@H](N2CCC2)CC3)C1=O | < 23 | 28 | 1.6 | 4500 |  |  | 33 |  |  |
| O=S(=O)(CC1CC1)NCCOc1ccc2c(c1)[C@@H](Cc1ccccc1)[C@@H](N1CCC1)CC2 | 113 | 2.6 | 1.6 | 80 | 0.5 | 9.9 | 137 | 8 | Kp uu [14]: 0.8 |
| Cn1cnc(S(=O)(=O)NCCOc2ccc3c(c2)[C@@H](Cc2ccccc2)[C@@H](N2CCC2)CC3)c1 | 10 | 0.8 | 12 | 15000 | 1.4 | 2 | 55 | 17 | ED50 (Mus musculus [15]): 0.8 mg/kg; inhibition (Mus musculus [15]): Dose-dependent effect; inhibition [16]: 39%; inhibition [17]: 97%; Papp at 1 h, 1 µM [11]: 22 ×10⁻⁶ cm/s; solubility [12]: > 1000 µg/mL; bioavailability [13]: 75% |
| O=S(=O)(CC1CC1)NC1CN(c2ccc3c(c2)[C@@H](Cc2ccccc2)[C@@H](N2CCC2)CO3)C1 (relative stereo) | < 23 | 18 | 1 | 11400 |  |  | 130 |  |  |
| C[C@H](Oc1ccc(S(C)(=O)=O)cc1C(=O)N1CCN(c2ncc(C(F)(F)F)cc2F)CC1)C(F)(F)F [BITOPERTIN] |  | 47 |  |  |  |  |  |  | inhibition [16]: 95%; inhibition [17]: 67%; inhibition [18]: Active |
| CCCS(=O)(=O)NC1CN(c2ccc3c(c2)[C@@H](Cc2ccccc2)[C@@H](N2CCC2)CC3)C1 | < 23 | 2.6 | 1.4 | 6800 |  |  | 42 |  |  |

From ChEMBL document CHEMBL4145681, “Discovery of Novel Aminotetralines and Aminochromanes as Selective and Competitive Glycine Transporter 1 (GlyT1) Inhibitors” (J Med Chem, 2018)
